1 molecule from ChEMBL document CHEMBL1145922, “1,2-benzisoxazole phosphorodiamidates as novel anticancer prodrugs requiring bioreductive activation” (J Med Chem, 2003) can be followed below.

The species named for the assay is Rattus norvegicus. Description: Percent inhibition of formation of compound upon incubation of 15 with phenobarbit-induced rat liver microsomal fraction in hypoxic condition in presence of SKF-525A at a concentration of 2 mM. Format: functional. In outline: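 Phenobarbital-induced rat liver microsomes; inhibitors SKF-525A (in methanol) or pCMBA (in DMF) at 0–4 mM final. pCMBA preincubated 30 min before NADPH; SKF-525A incubated 15 min with microsomes and NADPH. Hypoxic samples nitrogen-purged. Substrate 2.5 mM added, 30 min at 37 °C. Ketone metabolite by HPLC at 254 nm as percent of substrate; % inhibition relative to no inhibitor. Mean of two experiments.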

Usually inhibition stands for the change of the read-out against control, counted positive when it falls.

For the molecule `CCC(=O)c1ccccc1O`, the inhibition stood at 29%.
